The text below walks through data of ChEMBL document CHEMBL4219242, “Furoxans (Oxadiazole-4 N-oxides) with Attenuated Reactivity are Neuroprotective, Cross the Blood Brain Barrier, and Improve Passive Avoidance Memory” (J Med Chem, 2018).

Structures are written as SMILES. The source made the active and inactive calls.

Series [1] concerns PC-12. Kind of series: Neuroprotective activity against oxygen glucose deprivation-induced cell death in rat PC12 cells assessed as change in cell viability at 25 uM after 24 hrs by MTT assay relative to control. The series is classed as functional. The gist of the method:
(§1)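 Undifferentiated PC12 cells (passage 12−14), 1 × 10^6 plated overnight in DMEM/F12 with 5% FBS and 5% horse serum. OGD: glucose-free HBSS under argon in an anaerobic chamber, 1.5 h at 37 °C. Reoxygenated in fresh growth medium with compound or DMSO vehicle for 24 h at 37 °C. Viability by MTT (0.5 mg/mL, 4 h), DMSO-solubilised, A540. % change vs vehicle control; mean ± SEM, n=3, triplicate experiments.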
For orientation: Tetrazolium assays rely on reduction of a dye to a coloured formazan, in cell work by metabolically active cells.

The subject of series [2] is PC-12. Kind of series: Neuroprotective activity against oxygen glucose deprivation-induced cell death in rat PC12 cells assessed as change in cell viability at 10 uM after 24 hrs by MTT assay relative to control. It counts as functional. The gist of the method: as §1
Series [3] relates to PC-12. Kind of series: Neuroprotective activity against oxygen glucose deprivation-induced cell death in rat PC12 cells assessed as change in cell viability at 1 uM after 24 hrs by MTT assay relative to control. The series is classed as functional. Summed up:
as §1

The subject of series [4] is PC-12. The series can be described thus: Cytotoxicity against rat PC12 cells assessed as reduction in cell viability at 50 uM after 24 hrs by MTT assay. It counts as cell-based. The conditions noted are these: pc-12, 24 h.
For series [5], the system named is PC-12. Kind of series: Neuroprotective activity against oxygen glucose deprivation-induced cell death in rat PC12 cells assessed as change in cell viability at 10 to 50 uM after 24 hrs cotreated with sGC inhibitor ODQ by MTT assay. The series is classed as functional, cell-based. Summed up: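 OGD-exposed PC12 cells (90 min glucose-free HBSS under argon, 37 °C) treated for 24 h with compound with or without the sGC inhibitor ODQ (10 μM). MTT viability read-out (0.5 mg/mL, 4 h, A540). Mean ± SEM (n = 3) of duplicate experiments; one-way ANOVA with Dunnett's test against vehicle.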

Series [6] can be described thus: Drug uptake in C57BL/6 mouse plasma at 20 mg/kg, ip or po measured after 1 to 12 hrs by LC-MS/MS analysis. The series is classed as ADME, organism-based. The conditions noted are these: in vivo. Summed up:
(§2)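 Male C57BL/6 mice (n = 4 per group) given the HCl salt at 20 mg/kg, either by oral gavage in sesame oil or ip in 0.9% NaCl with 1% DMSO. Sacrificed at 1, 2 or 12 h. Plasma (cardiac puncture, K2EDTA) and forebrain homogenate underwent solid-phase extraction with the d4 internal standard, then LC-MS/MS MRM quantitation against a spiked-brain calibration curve. Concentrations normalised to tissue weight; duplicate LC runs.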

Series [7] concerns Mus musculus. The series can be described thus: Reversal of scopolamine-induced memory impairment in C57BL/6 mouse assessed as latency time to enter dark compartment at 20 mg/kg, ip administered 60 to 120 mins prior to training followed by scopolamine challenge 30 mins prior to training measured after 24 hrs (reference value: 63.5 +/- 30 sec). It counts as functional. The gist of the method:
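Male C57BL/6 mice, habituated to confirm photophobia, were given the HCl salt (0.1–20 mg/kg ip in 0.9% NaCl/1% DMSO) 60 or 120 min before training, and scopolamine 1 mg/kg ip 30 min before training. Double-trial step-through training used a 0.5 mA, 3 s shock. Latency to enter the dark side was measured 24 h later (cut-off 300 s). n = 8–9; ANOVA with Dunnett's test.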

The subject of series [8] is PC-12. The series can be described thus: Neuroprotective activity against oxygen glucose deprivation-induced cell death in rat PC12 cells assessed as change in cell viability after 24 hrs by resorufin-dye based assay. The series is classed as functional. The conditions noted are these: PC-12, 24 h. The gist of the method:
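PC12 cells (undifferentiated, passage 12−14) given OGD for 90 min (glucose-free HBSS, argon, 37 °C), then normoxic growth medium with compound at 0.1, 1, 5, 10, 25 or 50 μM for 24 h. PrestoBlue (10%, 30 min) fluorescence at 560/590 nm. Viability as percent change against vehicle-control mean; control plates without OGD were included.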

Series [9] concerns Mus musculus. The series can be described thus: Effect on CREB phosphorylation in C57BL/6 mouse forebrain at 20 mg/kg, ip or po measured after 1 to 12 hrs by ELISA. It counts as organism-based. The conditions noted are these: in vivo. (In general: In an ELISA, binding on a coated surface is turned into a signal by an enzyme label.)
The test system of series [10] is PC-12. The series can be described thus: Neuroprotective activity against oxygen glucose deprivation-induced cell death in rat PC12 cells assessed as reduction in cell viability at 50 uM after 24 hrs by MTT assay. The series is classed as functional, cell-based.
Series [11] can be described thus: Drug uptake in cytosol of rat PC12 cells at 25 after 24 hrs under oxygen glucose deprivation condition by LC-MS/MS analysis. It counts as ADME, subcellular, PC-12. The gist of the method:
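After OGD (as in the neuroprotection assay), 1×10^6 PC12 cells were exposed to analyte at 25 μM for 24 h; a non-OGD plate served as control. Medium and cytosolic fractions (HEPES/NP-40 lysis buffer, 15 min at 0 °C, centrifuged) were diluted in 2% formic acid, spiked with the deuterated/nondeuterated partner as internal standard, and analysed by UPLC-MS/MS (MRM). AUCs were normalised to the internal standard.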

Series [12] has as its system Mus musculus. The series can be described thus: Effect on CREB phosphorylation in hippocampal tissue of scopolamine-induced C57BL/6 mouse memory deficit model at 20 mg/kg, ip treated for 2 hrs prior to test followed by scopolamine challenge 30 mins prior to test by Western blot analysis. The following applies: in vivo. The series is classed as organism-based. The gist of the method: (§3)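 C57BL/6 mice (N = 8 per cohort, blinded) received the HCl salt at 20 mg/kg ip (saline/1% DMSO) or vehicle 2 h before sacrifice, and scopolamine at 1 mg/kg ip or saline 30 min before sacrifice. Hippocampal lysates were run on 10−20% Tris-glycine gels and transferred to PVDF. Blots were probed with pCREB Ser133, CREB, p-ERK1/2 Thr202/Tyr204 and ERK1/2 antibodies, normalised to GAPDH and expressed as phospho:total.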
For orientation: A western blot detects proteins with antibodies after separation by electrophoresis.

Series [13] can be described thus: Drug uptake in C57BL/6 mouse brain at 20 mg/kg, ip or po measured after 1 to 12 hrs by LC-MS/MS analysis. The series is classed as ADME, organism-based. The conditions noted are these: in vivo. The gist of the method: as §2
Series [14] can be described thus: Stability of the compound in pH 7.4 PBS buffer at 250 uM after 2 to 12 hrs in presence of excess free thiols by HPLC-PDA analysis. It counts as physicochemical. The conditions noted are these: pH 7.4, 250 µM. Summed up: (§4)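 Compound (250 μM) or N-ethylmaleimide control (250 μM) incubated with or without N-acetylcysteine (5 mM) in 50 mM PBS, pH 7.4, at 37 °C. Aliquots taken at 2 and 12 h were analysed by HPLC-PDA. Peak AUC at each analyte's λmax gave the remaining starting material.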

Series [15] deals with Mus musculus. The series can be described thus: Effect on Erk phosphorylation in hippocampal tissue of scopolamine-induced C57BL/6 mouse memory deficit model at 20 mg/kg, ip treated for 2 hrs prior to test followed by scopolamine challenge 30 mins prior to test by Western blot analysis. It counts as organism-based. The following applies: in vivo. Summed up:
as §3

A short description of series [16]: Ratio of drug uptake in C57BL/6 mouse brain to plasma at 20 mg/kg, ip measured after 1 to 12 hrs by LC-MS/MS analysis. The series is classed as ADME, organism-based. The conditions noted are these: read-out: BPR. Summed up:
(§5)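 Brain:plasma ratio taken from forebrain and plasma levels in C57BL/6 mice dosed at 20 mg/kg (ip in saline/1% DMSO or po in sesame oil), sampled at 1, 2 or 12 h. Samples extracted by SPE with the d4 internal standard and measured by LC-MS/MS MRM. Mean ± SEM; routes compared by unpaired t test.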

Series [17] can be described thus: Half life in C57BL/6 mouse brain at 20 mg/kg, ip or po measured after 1 to 12 hrs by LC-MS/MS analysis. The series is classed as ADME, organism-based. The gist of the method: as §2
The nature of series [18]: Ratio of drug uptake in C57BL/6 mouse brain to plasma at 20 mg/kg, po measured after 1 to 12 hrs by LC-MS/MS analysis. The series is classed as ADME, organism-based. The following applies: read-out: BPR. Summed up: as §5
Series [19] is described as follows: Half life in C57BL/6 mouse plasma at 20 mg/kg, ip or po measured after 1 to 12 hrs by LC-MS/MS analysis. It counts as ADME, organism-based. Summed up:
as §2

A short description of series [20]: Thiol reactivity of the compound in pH 7.4 PBS buffer at 250 uM after 2 to 12 hrs by HPLC-PDA analysis. The series is classed as physicochemical. The conditions noted are these: pH 7.4, 250 µM. Summed up: as §4

On to `CC1CCN(Cc2c(-c3ccc(OC(F)F)cc3)no[n+]2[O-])CC1`, for which the results for the Activity in series [1], in series [2] and in [3] were 108%, 86% and 54%, respectively.

Regarding `[2H]C1([2H])CC(C)CC([2H])([2H])N1Cc1c(-c2ccc(F)cc2)no[n+]1[O-]`, the Activity in series [1] is on record as -1%; in series [2], 6%; in series [3], 11%.

On to `CC1CCN(Cc2no[n+]([O-])c2-c2ccc(Br)cc2)CC1`, for which the Activity is 96% in series [1], 77% in [2] and 25% in series [3].

As a reminder, the EC50 is the concentration that produces a half-maximal response. As usually defined, the half-life is the time in which the quantity being followed falls by half. Read a high half-life as slow loss. Consider `CC1CCN(Cc2no[n+]([O-])c2-c2ccc(F)cc2)CC1`, for which the Activity entry in [4] is given as “Non-Toxic”; in [1], 41%; in series [9] it was “Non-Toxic”; in [12], “Non-Toxic”; in [15] it was “Non-Toxic”; in series [2] it was 46%. In addition, in series [3], the Activity is on record as -3%. Also, the result in series [5] and in [10] was inactive. The Drug uptake result in [6], in series [11] and in series [13] was “Active” in each case. In addition, the Time in series [7] is 237 s. The EC50 in [8] amounted to 1900 nM. In addition, the Stability result in [14] is “Stable”. Besides, the Kp was found to be 0.68 in series [16] and 1.49 in series [18]. The half-life in [17] is 0.833 h; in [19], 1.83 h.

As for `COc1ccc(-c2c(CN3CCC(C)CC3)no[n+]2[O-])cc1`, the Activity was determined as 5% in series [1], 12% in series [2] and 11% in [3].

As for `CC1CCN(Cc2c(-c3ccc(F)cc3)no[n+]2[O-])CC1`, the Activity in series [1] was 5%; in [2] it was 11%; in series [3], 11%.

In the case of `CCN1C(=O)C=CC1=O` [N-ETHYLMALEIMIDE], the Drug metabolism result in [20] is “Metabolite_Detected”.

As for `CC1CCN(Cc2c(-c3ccccc3)no[n+]2[O-])CC1`, the results for the Activity in series [1], in series [2] and in [3] were 16%, 19% and 9%, respectively.

On to `CC1CCN(Cc2no[n+]([O-])c2-c2ccc(OC(F)F)cc2)CC1`, for which the Activity in [1] is 53%; in series [2] it was 61%; in series [3], 67%.

For `Cc1ccc(-c2c(CN3CCC(C)CC3)no[n+]2[O-])cc1`, the Activity in series [1] was determined as 8%; in series [2], 13%; in series [3], 22%.

For `[2H]C1([2H])CC(C)CC([2H])([2H])N1Cc1no[n+]([O-])c1-c1ccc(F)cc1`, the Activity in [1] stood at 7%; in series [2], 20%; in [3], 8%. Further, the Drug uptake entry in series [11] is “Active”.

In the case of `CC1CCN(Cc2c(-c3ccc(Cl)cc3)no[n+]2[O-])CC1`, the Activity in [1] was 25%; in series [2], 7%; in series [3], 35%.

Turning to `Cc1ccc(-c2no[n+]([O-])c2CN2CCC(C)CC2)cc1`, the Activity turned out to be 10% in [1], 12% in [2] and 7% in series [3].

Turning to `COc1ccc(-c2no[n+]([O-])c2CN2CCC(C)CC2)cc1`, the results for the Activity in [1], in [2] and in series [3] were -1%, 10% and 14%, respectively.

`CC1CCN(Cc2no[n+]([O-])c2-c2ccc(Cl)cc2)CC1`: the results for the Activity in series [1], in series [2] and in series [3] were 4%, 19% and -10%, respectively.

For `CC1CCN(Cc2no[n+]([O-])c2-c2ccc(C(F)(F)F)cc2)CC1`, the values for the Activity in series [1], in series [2] and in series [3] were -22%, -16% and 2%, respectively.

Take `CC1CCN(Cc2c(-c3ccc(Br)cc3)no[n+]2[O-])CC1`: the Activity was 19% in [1], -2% in series [2] and -7% in series [3].

With `CC1CCN(Cc2c(-c3ccc(C(F)(F)F)cc3)no[n+]2[O-])CC1`, the Activity is 0% in series [1], 10% in series [2] and -9% in [3].

With `CC1CCN(Cc2no[n+]([O-])c2-c2ccccc2)CC1`, the results for the Activity in series [1], in series [2] and in series [3] were -11%, 6% and -21%, respectively.
